Assay results: ChEMBL document CHEMBL1151860, “Asymmetric synthesis and biological evaluation of Danshensu derivatives as anti-myocardial ischemia drug candidates” (Bioorg Med Chem, 2009)
Calls of active or inactive are those of the source. No cut-off for these calls is given here.

Legend:
[1] = species: Rattus norvegicus; test: Cytoprotective effect against hypoxia-induced Sprague-Dawley rat NRVM assessed as decrease in LDH leakage pretreated for 12 hrs before hypoxia induction at 1 umol/L relative to control; format: functional
Method in brief: (§1)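 Neonatal rat ventricular myocytes were obtained by trypsin digestion, preplated for 2 h, then seeded at 1 × 10⁶ cells/ml in DMEM with 10% FBS, penicillin/streptomycin and 5-bromo-deoxyuridine at 37 °C, 5% CO₂. After 48 h they were given compound for 12 h, then 5 h hypoxia. Viability was read by MTT and damage by LDH leakage; means SE.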

[2] = species: Rattus norvegicus; test: Cytoprotective effect against hypoxia-induced Sprague-Dawley rat NRVM assessed as increase in cell viability pretreated for 12 hrs before hypoxia induction at 1 umol/L measured after 5 hrs by MTT assay relative to control; format: functional; method in brief: as §1
[3] = species: Rattus norvegicus; test: Antioxidant activity against hypoxia-induced lipid peroxidation in Sprague-Dawley rat NRVM assessed as decrease in malondialdehyde content at 1 umol/l relative to hypoxia control; format: functional
[4] = test system: Rattus norvegicus; test: Cardioprotective effect in Sprague-Dawley rat myocardial infarction model assessed as decrease in serum LDH level at 15 to 60 mg/kg, ip treated 7 days before myocardial infarction surgery and after 2 days once daily; format: functional, organism-based
Method in brief: (§2)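 Male Sprague-Dawley rats (230–250 g) were anaesthetised with chloral hydrate (60 mg/kg ip), intubated and ventilated, and the left coronary artery ligated; sham rats were not ligated. Drug at 15, 30 or 60 mg/kg ip was given once daily from 7 days before to 2 days after surgery. Serum LDH, CK, SOD and MDA were measured by diagnostic kit; means SE, n = 6, P < 0.05.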

[5] = Antiapoptotic activity against hypoxia-induced Sprague-Dawley rat NRVM assessed as decrease in caspase 3 mRNA level at 1 umol/l by RT-PCR; format: functional
[6] = Antiapoptotic activity against hypoxia-induced morphological changes in Sprague-Dawley rat NRVM assessed as decrease in nuclear condensation at 1 umol/l by Heochst dye relative to hypoxia induced control; format: functional
Method in brief: (§3)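 Cultured neonatal rat ventricular myocytes (trypsin-dissociated, 2 h preplating, DMEM/10% FBS with 5-bromo-deoxyuridine, 37 °C, 5% CO₂) were pretreated 12 h with compound after 48 h culture, then made hypoxic for 5 h. Nuclei were Hoechst-stained to score shrinkage and condensation.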

[7] = test system: Rattus norvegicus; test: Cardioprotective effect in Sprague-Dawley rat myocardial infarction model assessed as decrease in infarct size at 60 mg/kg, ip treated 7 days before myocardial infarction surgery and after 2 days once daily by TTC staining; format: functional, organism-based; set-up: dose 60 mg/kg; settings: Myocardium
Method in brief: (§4)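 Male Sprague-Dawley rats (230–250 g), anaesthetised with 7% chloral hydrate (60 mg/kg ip), intubated and ventilated; left coronary artery ligated (sham: no ligation). Five randomised groups: MI, sham, MI plus drug at 15, 30 or 60 mg/kg ip once daily. Hearts excised 2 days post-ligation, ventricles cut into five transverse slices, 1% TTC at 37 °C for 15 min; unstained area taken as infarct. Means SE.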

[8] = test system: Rattus norvegicus; test: Cardioprotective effect in Sprague-Dawley rat myocardial infarction model assessed as increase in serum SOD level at 15 to 60 mg/kg, ip treated 7 days before myocardial infarction surgery and after 2 days once daily; format: functional, organism-based; method in brief: as §2
[9] = test system: Rattus norvegicus; test: Cardioprotective effect in Sprague-Dawley rat myocardial infarction model assessed as decrease in infarct size at 30 mg/kg, ip treated 7 days before myocardial infarction surgery and after 2 days once daily by TTC staining; format: functional, organism-based; set-up: dose 30 mg/kg; settings: Myocardium; method in brief: as §4
[10] = Antiapoptotic activity against hypoxia-induced Sprague-Dawley rat NRVM assessed as increase in bcl2 mRNA level at 1 umol/l by RT-PCR; format: functional
[11] = Antiapoptotic activity against hypoxia-induced Sprague-Dawley rat NRVM assessed as decrease in bax protein level at 1 umol/l by Western blot analysis; format: functional
[12] = Antiapoptotic activity against hypoxia-induced Sprague-Dawley rat NRVM assessed as increase in bcl2 protein level at 1 umol/l by Western blot analysis; format: functional
Method in brief: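 Myocytes were pretreated 12 h, then made hypoxic for 5 h and lysed at the end of hypoxia. Lysates were spun at 10,000 r/min for 10 min and protein quantified by BCA. Samples were transferred to PVDF and blocked 2 h at RT in TBS with 5% skim milk. For bcl-2, blots were probed 1 h at RT with rabbit anti-rat polyclonal antibody in TBS-T.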

[13] = Antiapoptotic activity against hypoxia-induced Sprague-Dawley rat NRVM assessed as decrease in bax mRNA level at 1 umol/l by RT-PCR; format: functional
[14] = Antiapoptotic activity against hypoxia-induced morphological changes in Sprague-Dawley rat NRVM assessed as decrease in nuclei shrunk at 1 umol/l by Heochst dye relative to hypoxia induced control; format: functional; method in brief: as §3
[15] = test system: Rattus norvegicus; test: Cardioprotective effect in Sprague-Dawley rat myocardial infarction model assessed as decrease in serum creatine kinase level at 15 to 60 mg/kg, ip treated 7 days before myocardial infarction surgery and after 2 days once daily; format: functional, organism-based; method in brief: as §2
[16] = test system: Rattus norvegicus; test: Cardioprotective effect in Sprague-Dawley rat myocardial infarction model assessed as decrease in infarct size at 15 mg/kg, ip treated 7 days before myocardial infarction surgery and after 2 days once daily by TTC staining; format: functional, organism-based; set-up: dose 15 mg/kg; settings: Myocardium; method in brief: as §4
[17] = test system: Rattus norvegicus; test: Cardioprotective effect in Sprague-Dawley rat myocardial infarction model assessed as decrease in serum malondialdehyde level at 15 to 60 mg/kg, ip treated 7 days before myocardial infarction surgery and after 2 days once daily; format: functional, organism-based; method in brief: as §2
[18] = species: Rattus norvegicus; test: Cytoprotective effect against hypoxia-induced Sprague-Dawley rat NRVM assessed as decrease in cellular damage pretreated for 12 hrs before hypoxia induction at 1 umol/L; format: functional

Row | Structure (SMILES) | Activity [1] | Activity [2] | Activity [3] | Activity [4] | Activity [5] | Activity [6] | Activity [7] | Activity [8] | Activity [9] | Activity [10] | Activity [11] | Activity [12] | Activity [13] | Activity [14] | Activity [15] | Activity [16] | Activity [17] | Activity [18]
1 | COC(=O)C(Cc1ccc(OC(C)=O)c(OC(C)=O)c1)OC(C)=O (racemic) | Active | Active |  |  |  |  |  |  |  |  |  |  |  |  |  |  |  | 
2 | CC(=O)O/C(=C\c1ccc(O)c(O)c1)C(=O)O | Active | Active | Active | Active | Active | Active | Active | Active | inactive | Active | Active | Active | Active | Active | Active | inactive | Active | 
3 | COC(=O)C(Cc1ccc2c(c1)OCO2)OC(C)=O (racemic) | Active | Active |  |  |  |  |  |  |  |  |  |  |  |  |  |  |  | 
4 | COC(=O)[C@@H](Cc1ccc2c(c1)OCO2)OC(C)=O | Active | Active | Active |  |  |  |  |  |  |  |  |  |  |  |  |  |  | Active
5 | COC(=O)[C@@H](Cc1ccc(OC(C)=O)c(OC(C)=O)c1)OC(C)=O | Active | Active | Active |  | Active | Active |  |  |  | Active | Active | Active | Active | Active |  |  |  | Active
